Where “and” joins values, the source holds several entries; their conditions need not be identical. Equal values may be shown once.
Legend:
Rat [1] = assay: concentration in brain after dosing; details: 0.75 h; dosed: 2-Methyltetrahydrofuran; 40 mg/kg; iv; Male; Harlan Sprague Dawley
Rat [2] = assay: concentration in brain after dosing; details: 0.2 h; dosed: 2-Methyltetrahydrofuran; 40 mg/kg; iv; Male; Harlan Sprague Dawley
Rat [3] = assay: concentration in plasma after dosing; details: 0.5 h; dosed: 2-Methyltetrahydrofuran; 40 mg/kg; iv; Female; Harlan Sprague Dawley
Rat [4] = assay: concentration in plasma after dosing; details: 0.75 h; dosed: 2-Methyltetrahydrofuran; 40 mg/kg; iv; Male; Harlan Sprague Dawley
rat [5] = assay: concentration in blood after dosing; details: dosed: trichloroethylene
human = assay: concentration in expired air after dosing; details: dosed: trichloroethylene, 100 ppm, inhalation, duration: 4 hr, person
Outline: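 Concentration-versus-time or amount-versus-time points were compiled from published in vivo toxicokinetic studies and from two structured collections. The studies were found by PubMed searching, classifier screening and manual review. Points were mostly digitised from plot screenshots with WebPlotDigitizer, otherwise copied from tables, and kept in the reported units. Dose, route, subject details and medium were curated by hand from each paper, and sampling and analytical methods follow each source and were often unreported.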

Rat [6] = assay: concentration in liver after dosing; details: 12 h; dosed: Perfluorohexanoic Acid; 80 mg/kg; oral; Male; Harlan Sprague Dawley
Rat [7] = assay: concentration in plasma after dosing; details: 10 h; dosed: Gemfibrozil; 50 mg/kg; oral; Male; Sprague-Dawley
Rat [8] = assay: concentration in plasma after dosing; details: 6 h; dosed: Gemfibrozil; 4.29 mg/kg; oral; Male; Sprague-Dawley
Rat [9] = assay: concentration in plasma after dosing; details: 0.25 h; dosed: Gemfibrozil; 100 mg/kg; oral; Male; Sprague-Dawley
Rat [10] = assay: concentration in plasma after dosing; details: 6 h; dosed: Gemfibrozil; 4.29 mg/kg; oral; Male; Sprague-Dawley; remark: listed apart in the source
Rat [11] = assay: concentration in plasma after dosing; details: 0.5 h; dosed: Gemfibrozil; 50 mg/kg; oral; Male; Sprague-Dawley
Rat [12] = assay: concentration in brain after dosing; details: 1848 h; dosed: Perfluorooctane Sulfonate; 20 mg/kg; oral; Female; F344
Rat [13] = assay: concentration in brain after dosing; details: 24 h; dosed: Perfluorooctane Sulfonate; 2 mg/kg; oral; Female; Harlan Sprague Dawley
Rat [14] = assay: concentration in plasma after dosing; details: 6 h; dosed: Perfluorooctane Sulfonate; 2 mg/kg; oral; Female; Harlan Sprague Dawley
Rat [15] = assay: concentration in kidney after dosing; details: 6 h; dosed: Perfluorooctane Sulfonate; 2 mg/kg; oral; Female; Harlan Sprague Dawley
Rat [16] = assay: concentration in plasma after dosing; details: dosed: Perfluorooctane Sulfonate, 2 mg/kg, iv, Female, F344
Rat [17] = assay: concentration in kidney after dosing; details: 3360 h; dosed: Perfluorooctane Sulfonate; 20 mg/kg; oral; Male; Harlan Sprague Dawley
Rat [18] = assay: concentration in kidney after dosing; details: 864 h; dosed: Perfluorooctane Sulfonate; 2 mg/kg; oral; Female; Harlan Sprague Dawley
Rat [19] = assay: concentration in liver after dosing; details: 12 h; dosed: Fluorotelomer alcohol 8+2; 80 mg/kg; oral; Female; Harlan Sprague Dawley
Rat [20] = assay: concentration in plasma after dosing; details: 192 h; dosed: 678-39-7; 12 mg/kg; iv; Male; F344
Rat [21] = assay: concentration in plasma after dosing; details: dosed: 678-39-7, 40 mg/kg, iv, Female, Harlan Sprague-Dawley
Rat [22] = assay: concentration in kidney after dosing; details: 12 h; dosed: Fluorotelomer alcohol 8+2; 24 mg/kg; oral; Male; Harlan Sprague Dawley
Rat [23] = assay: concentration in plasma after dosing; details: 3 h; dosed: 678-39-7; 40 mg/kg; iv; Male; F344
Rat [24] = assay: concentration in plasma after dosing; details: dosed: Fluorotelomer alcohol 8+2, 12 mg/kg, oral, Male, Harlan Sprague Dawley
Rat [25] = assay: concentration in plasma after dosing; details: dosed: 678-39-7, 40 mg/kg, iv, Female, Harlan Sprague-Dawley; remark: listed apart in the source

CC1CCCO1 (configuration not stated) [2-Methyltetrahydrofuran]
Details	concentration in brain [ng/mL]	concentration in plasma [ng/mL]
Rat [1]	15800	–
Rat [2]	24100	–
Rat [3]	–	27200
Rat [4]	–	29200

ClC=C(Cl)Cl [trichloroethylene]
rat [5], inhalation
Details	concentration in blood [ng/mL]
0.1294 h, 600.4 ppm, duration: 4 hr, female, Fischer-344	21900
0.1299 h, 50 ppm, duration: 2 hr, male, Sprague Dawley	443
0.1617 h, 50 ppm, duration: 2 hr, male, Sprague Dawley	402
0.2483 h, 50 ppm, duration: 2 hr, male, Sprague Dawley	454
0.3289 h, 50 ppm, duration: 2 hr, male, Sprague Dawley	492
0.4153 h, 50 ppm, duration: 2 hr, male, Sprague Dawley	352
0.4974 h, 50 ppm, duration: 2 hr, male, Sprague Dawley	493
0.5081 h, 600.4 ppm, duration: 4 hr, female, Fischer-344	15900
0.7511 h, 50 ppm, duration: 2 hr, male, Sprague Dawley	433
1.002 h, 50 ppm, duration: 2 hr, male, Sprague Dawley	555
1.016 h, 600.4 ppm, duration: 4 hr, female, Fischer-344	9420
1.252 h, 50 ppm, duration: 2 hr, male, Sprague Dawley	512
1.531 h, 600.4 ppm, duration: 4 hr, female, Fischer-344	5750
2.018 h, 600.4 ppm, duration: 4 hr, female, Fischer-344	4750
110 s, 50 ppm, duration: 2 hr, male, Sprague Dawley	206
219 s, 50 ppm, duration: 2 hr, male, Sprague Dawley	267
350 s, 50 ppm, duration: 2 hr, male, Sprague Dawley	337

rat [5], oral
Details	concentration in blood [ng/mL]
0.1447 h, 18 mg/kg, male, Wistar	10200
0.1716 h, 7.6 mg/kg, female, F344	1400
0.1747 h, 18 mg/kg, male, Wistar	7730
0.2208 h, 18 mg/kg, male, Wistar	5020
0.2739 h, 18 mg/kg, male, Wistar	3760
0.3228 h, 18 mg/kg, male, Wistar	2790
0.3309 h, 7.6 mg/kg, female, F344	494
0.3794 h, 18 mg/kg, male, Wistar	2110
0.4319 h, 18 mg/kg, male, Wistar	1710
0.5005 h, 7.6 mg/kg, female, F344	296
0.5204 h, 18 mg/kg, male, Wistar	1350
0.7693 h, 18 mg/kg, male, Wistar	957
1.014 h, 18 mg/kg, male, Wistar	768
1.512 h, 18 mg/kg, male, Wistar	503
2.017 h, 18 mg/kg, male, Wistar	333
2.518 h, 18 mg/kg, male, Wistar	321
3.02 h, 18 mg/kg, male, Wistar	214
3.529 h, 18 mg/kg, male, Wistar	59.6
4.027 h, 18 mg/kg, male, Wistar	47.7
125 s, 7.6 mg/kg, female, F344	1770
143 s, 18 mg/kg, male, Wistar	11100
266 s, 18 mg/kg, male, Wistar	13600
296 s, 7.6 mg/kg, female, F344	2100
355 s, 18 mg/kg, male, Wistar	13000

human
Details	concentration in expired air
0.1172 h	7.17 ppm
0.1972 h	5.83 ppm
0.3304 h	5.7 ppm
0.4637 h	4.83 ppm
0.9967 h	2.59 ppm
2.009 h	1.89 ppm
4.021 h	1.39 ppm
5.993 h	1.35 ppm
8.019 h	1.01 ppm
10.04 h	1.08 ppm
12.02 h	0.874 ppm
38 s	21.7 ppm
230 s	14.3 ppm and 10.8 ppm

O=C(O)C(F)(F)C(F)(F)C(F)(F)C(F)(F)C(F)(F)F [Perfluorohexanoic Acid]
Details	concentration in liver [ng/g]
Rat [6]	1910

Cc1ccc(C)c(OCCCC(C)(C)C(=O)O)c1 [Gemfibrozil]
Details	concentration in plasma [ng/mL]
Rat [7]	4380
Rat [8]	388
Rat [9]	72300
Rat [10]	640
Rat [11]	7800

O=S(=O)([O-])C(F)(F)C(F)(F)C(F)(F)C(F)(F)C(F)(F)C(F)(F)C(F)(F)C(F)(F)F [Perfluorooctane Sulfonate]
Details	concentration in brain [ng/g]	concentration in kidney [ng/g]	concentration in plasma [ng/mL]
Rat [12]	1910	–	–
Rat [13]	920	–	–
Rat [14]	–	–	4580
Rat [15]	–	3800	–
Rat [17]	–	4960	–
Rat [18]	–	2960	–

Rat [16]
Details	concentration in plasma [ng/mL]
1 h	4870
528 h	2180

O=C(O)CCC(F)(F)C(F)(F)C(F)(F)C(F)(F)C(F)(F)C(F)(F)C(F)(F)F [Fluorotelomer acid 7+3]
Details	concentration in kidney [ng/g]	concentration in liver [ng/g]	concentration in plasma [ng/mL]
Rat [19]	–	7200	–
Rat [20]	–	–	13.6
Rat [22]	573	–	–
Rat [23]	–	–	2370

concentration in plasma [ng/mL]
Details	0.75 h	1 h	12 h	24 h
Rat [21]	–	1350	–	347
Rat [24]	274	–	110	–
Rat [25]	1830	–	863	–

— EPA's CvTdb concentration-time database
